CendR NRP1 mod: modulators of CendR peptide binding to human neuropilin-1. O14786. FAM-RPARPAR peptide binding to NRP-1, fluorescence polarization. 360,000 compounds, 0.85% hits. inhibition, % at 25 µM;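 active = inhibition or corrected inhibition above about 18%, plus a signal ratio from 0.5 to 1.5, limit read from the data, passing the limit was not always enough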
proKLK7 act: activates the human kallikrein-7 zymogen; P49862; purified proKLK7, EDANS-DABCYL substrate fluorescence; 100% is mature enzyme control, 0% vehicle; activation, % at 7 µM; 370,000 compounds, 0.9% hits;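 active = activation above the mean of all tested compounds plus 3 SD, computed per campaign excluding outliers beyond control limits, cut at about 13% in these data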
Target sequence (P49862 whole entry, looked up): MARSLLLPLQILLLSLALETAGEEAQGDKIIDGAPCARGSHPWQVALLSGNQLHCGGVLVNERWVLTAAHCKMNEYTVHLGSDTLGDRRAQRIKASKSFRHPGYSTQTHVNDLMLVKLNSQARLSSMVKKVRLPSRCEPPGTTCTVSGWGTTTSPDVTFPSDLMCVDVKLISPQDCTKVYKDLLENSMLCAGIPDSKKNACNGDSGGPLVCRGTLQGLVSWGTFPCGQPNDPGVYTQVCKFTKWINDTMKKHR
DDE Tn7 FP inh: inhibitors of Tn7 peptide binding to human fibrin DD(E). FP displacement of FITC-Tn7 peptide from fibrin DD(E); 0% = median of compound wells per plate. 370,000 compounds, 0.13% hits. AID 720508. P02675. inhibition, % at 8.3 µM;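 active = inhibition above the mean of compounds falling within the control limits plus 3 SD of them, cut at about 14% in these data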
Target sequence (P02675 whole entry, looked up): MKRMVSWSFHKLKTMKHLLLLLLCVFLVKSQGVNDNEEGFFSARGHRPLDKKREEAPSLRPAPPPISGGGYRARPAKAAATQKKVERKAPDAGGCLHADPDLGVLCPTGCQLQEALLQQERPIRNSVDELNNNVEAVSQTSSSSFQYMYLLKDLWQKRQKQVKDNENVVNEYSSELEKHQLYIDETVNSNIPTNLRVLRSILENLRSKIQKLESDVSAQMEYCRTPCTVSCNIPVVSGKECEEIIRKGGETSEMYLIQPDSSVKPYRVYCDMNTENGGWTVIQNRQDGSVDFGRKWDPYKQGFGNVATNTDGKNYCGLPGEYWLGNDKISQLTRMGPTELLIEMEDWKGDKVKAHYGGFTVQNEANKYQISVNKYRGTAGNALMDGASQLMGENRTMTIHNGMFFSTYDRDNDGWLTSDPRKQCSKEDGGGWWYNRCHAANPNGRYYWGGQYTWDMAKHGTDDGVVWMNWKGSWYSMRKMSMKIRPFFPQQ
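Test system – human fibrin DD(E) · Times – 10 min preincubation, 3 h with tracer, room temperature · Detection – fluorescence polarization of the labelled Tn7 tracer · Measure – percent inhibition normalized to high-control wells · Benchmarks – high control wells with 10 µM unlabelled Aha-Tn7 peptide (full inhibition) · Repeats – singlicate testing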
Tn6 DDE FP: inhibitors of Tn6 peptide binding to human fibrin DD(E); P02675; Fibrin DD(E) TRITC-Tn6 fluorescence polarization displacement; inhibition, % at 8.3 µM; 370,000 compounds, 0.21% hits;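 active = inhibition above a per-campaign cutoff: mean of compounds within control limits plus 3 SD, cut at about 15% in these data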
PLC-gamma1 inh: inhibitors of human phospholipase C gamma1; purified PLC-gamma1, fluorogenic substrate, fluorescence; inhibition, % at 12.2 µM; 370,000 compounds, 0.84% hits; in the data active = inhibition above about 9.5%
PLCb3 inh: inhibitors of human phospholipase C beta3. Q01970. Purified PLC-beta3, fluorogenic substrate, fluorescence. inhibition, % at 12.2 µM. 370,000 compounds, 0.18% hits; in the data active = inhibition above about 11%
Tn6 DDE ctr: DD(E)-Tn6 binding inhibition, counter-screen; 680 compounds, 2% hits; AID 720621; shares compounds with Tn6 DDE FP; inhibition, % at 8.3 µM; Fibrin DD(E), TRITC-Tn6 fluorescence polarization displacement; 0% = median of compound wells, not DMSO;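 active = inhibition above the mean of test compounds lying between the control limits plus 3 SD of those, cut at about 14% in these data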
Tn6 DDE conf: DD(E)-Tn6 binding inhibition, FP confirmation | FP displacement of TRITC-Tn6 peptide from DD(E); 0% = per-plate median of test wells | shares compounds with Tn6 DDE FP | inhibition, % at 8.3 µM | AID 720631 | 680 compounds, 10% hits;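 active = inhibition above the mean of compounds lying within the control limits plus 3 SD, cut at about 16% in these data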
Numbers stand for hits. Hits are enriched below; roughly 3% of the tested compounds scored in any of these assays.

How did O=C1N(Cc2ccccc2)c2ccccc2C12CCCc1sc(CCc3ccccc3)nc12 (configuration not stated) do in these assays?
proKLK7 act: inactive; DDE Tn7 FP inh: inactive; Tn6 DDE FP: inactive; PLC-gamma1 inh: inactive; PLCb3 inh: inactive

How did Cc1cc2cc(CNC(=O)Cc3ccc([N+](=O)[O-])cc3)ccc2n1C do in these assays?
CendR NRP1 mod: 30; proKLK7 act: inactive; DDE Tn7 FP inh: inactive; Tn6 DDE FP: 17; PLC-gamma1 inh: inactive; PLCb3 inh: inactive; Tn6 DDE ctr: inactive; Tn6 DDE conf: inactive

What do the screens show for `O=C(c1cc(-c2ccc(Cl)cc2)n[nH]1)N1CCc2ccccc2C1`?
CendR NRP1 mod: inactive; proKLK7 act: inactive; DDE Tn7 FP inh: inactive; Tn6 DDE FP: inactive; PLC-gamma1 inh: inactive; PLCb3 inh: inactive

Results for O=C(NC(=S)Nc1ccccc1)c1cc(-c2ccccc2)nc2ccccc12 ?
CendR NRP1 mod: inactive; proKLK7 act: inactive; DDE Tn7 FP inh: inactive; Tn6 DDE FP: 20.7; PLC-gamma1 inh: inactive; PLCb3 inh: inactive; Tn6 DDE ctr: inactive; Tn6 DDE conf: inactive

Results for O=S(=O)(CC1NCc2ccccc21)NC1CCCC1 (configuration not stated) ?
proKLK7 act: inactive; DDE Tn7 FP inh: inactive; Tn6 DDE FP: inactive; PLC-gamma1 inh: inactive; PLCb3 inh: inactive

Results for O=C(NNC(=O)c1ccncc1)Nc1ccccc1 ?
CendR NRP1 mod: inactive; proKLK7 act: inactive; DDE Tn7 FP inh: inactive; Tn6 DDE FP: inactive; PLC-gamma1 inh: inactive; PLCb3 inh: inactive

What do the screens show for `CC(=O)Nc1ccc(S(=O)(=O)NCc2ccc3c(c2)cc(C)n3C)cc1`?
CendR NRP1 mod: inactive; proKLK7 act: inactive; DDE Tn7 FP inh: inactive; Tn6 DDE FP: 61.5; PLC-gamma1 inh: inactive; PLCb3 inh: inactive; Tn6 DDE ctr: inactive; Tn6 DDE conf: inactive

What do the screens show for `CCCCC1CC(CSC(=N)N)OC1=O` (configuration not stated)?
CendR NRP1 mod: inactive; proKLK7 act: inactive; DDE Tn7 FP inh: inactive; Tn6 DDE FP: 17.9; PLC-gamma1 inh: inactive; PLCb3 inh: inactive; Tn6 DDE ctr: inactive; Tn6 DDE conf: inactive

How did O=C(CN1CCN(c2ccccn2)CC1)Nc1ccccc1 do in these assays?
CendR NRP1 mod: inactive; proKLK7 act: inactive; DDE Tn7 FP inh: inactive; Tn6 DDE FP: inactive; PLC-gamma1 inh: inactive; PLCb3 inh: inactive

Results for Cc1cc2cc(CNS(=O)(=O)c3ccc4ccccc4c3)ccc2n1C ?
CendR NRP1 mod: inactive; proKLK7 act: inactive; DDE Tn7 FP inh: inactive; Tn6 DDE FP: 49.6; PLC-gamma1 inh: inactive; PLCb3 inh: inactive; Tn6 DDE ctr: inactive; Tn6 DDE conf: 19.6

What do the screens show for `CN(Cc1ccccc1)C(=O)OCc1cn(Cc2cccc(F)c2F)nn1`?
proKLK7 act: inactive; DDE Tn7 FP inh: inactive; Tn6 DDE FP: inactive; PLC-gamma1 inh: inactive; PLCb3 inh: inactive

What do the screens show for `C=CCN1C(=O)[C@@H](CC(=O)N2CCN(C(=O)C3CC3)CC2)[C@]2(C(=O)OC)CCCCC=C12`?
proKLK7 act: inactive; DDE Tn7 FP inh: inactive; Tn6 DDE FP: inactive; PLC-gamma1 inh: inactive; PLCb3 inh: inactive

Results for COc1cccc(NC(=S)NCc2ccc(F)cc2)c1 ?
CendR NRP1 mod: inactive; proKLK7 act: inactive; DDE Tn7 FP inh: inactive; Tn6 DDE FP: inactive; PLC-gamma1 inh: inactive; PLCb3 inh: inactive

How did CC1=CC(C)(C)N(S(=O)(=O)c2ccc(C)cc2)c2ccc(C)cc21 do in these assays?
CendR NRP1 mod: inactive; proKLK7 act: inactive; DDE Tn7 FP inh: inactive; Tn6 DDE FP: inactive; PLC-gamma1 inh: inactive; PLCb3 inh: inactive

How did Nc1cc(C(=O)O)ccc1Nc1ccccc1 do in these assays?
CendR NRP1 mod: inactive; proKLK7 act: inactive; DDE Tn7 FP inh: inactive; Tn6 DDE FP: 18.3; PLC-gamma1 inh: inactive; PLCb3 inh: inactive; Tn6 DDE ctr: inactive; Tn6 DDE conf: inactive

What do the screens show for `c1ccc(CN(Cc2ccco2)C(c2ccncc2)c2nnnn2C2CCCC2)cc1` (configuration not stated)?
CendR NRP1 mod: inactive; proKLK7 act: inactive; DDE Tn7 FP inh: inactive; Tn6 DDE FP: inactive; PLC-gamma1 inh: inactive; PLCb3 inh: inactive

What do the screens show for `Cc1cc(C)cc(NC(=O)N2CCNC(=O)C2CC(=O)Nc2cc(Cl)ccc2Cl)c1` (configuration not stated)?
CendR NRP1 mod: inactive; proKLK7 act: inactive; DDE Tn7 FP inh: inactive; Tn6 DDE FP: 16; PLC-gamma1 inh: inactive; PLCb3 inh: inactive; Tn6 DDE ctr: inactive; Tn6 DDE conf: inactive

How did O=S(=O)(c1ccc(NC(=S)NCCC(c2ccccc2)c2ccccc2)cc1)N1CCOCC1 do in these assays?
CendR NRP1 mod: inactive; proKLK7 act: inactive; DDE Tn7 FP inh: inactive; Tn6 DDE FP: 17; PLC-gamma1 inh: inactive; PLCb3 inh: inactive; Tn6 DDE ctr: inactive; Tn6 DDE conf: inactive

How did CCCCC1CC(CSc2ncn[nH]2)OC1=O (configuration not stated) do in these assays?
CendR NRP1 mod: inactive; proKLK7 act: inactive; DDE Tn7 FP inh: inactive; Tn6 DDE FP: 72.0; PLC-gamma1 inh: inactive; PLCb3 inh: inactive; Tn6 DDE ctr: inactive; Tn6 DDE conf: inactive

How did CCN(c1ccc(F)cc1)S(=O)(=O)c1cccc2nsnc12 do in these assays?
CendR NRP1 mod: inactive; proKLK7 act: inactive; DDE Tn7 FP inh: inactive; Tn6 DDE FP: inactive; PLC-gamma1 inh: inactive; PLCb3 inh: inactive

What do the screens show for `O=S1(=O)c2ccc(N3CC[C@H](O)C3)cc2O[C@H]2CCN1C2`?
proKLK7 act: inactive; DDE Tn7 FP inh: inactive; Tn6 DDE FP: inactive; PLC-gamma1 inh: inactive; PLCb3 inh: inactive

What do the screens show for `O=C(C1CC1)n1ccc2ccc(-c3ccc4ccn(Cc5ccccc5)c4c3)cc21`?
proKLK7 act: inactive; DDE Tn7 FP inh: inactive; Tn6 DDE FP: inactive; PLC-gamma1 inh: inactive; PLCb3 inh: inactive

What do the screens show for `Cc1cc(-c2nnn(CCCOC(C)(C)C)c2C)ccc1-c1cn(CCCOC(C)(C)C)nn1`?
CendR NRP1 mod: inactive; proKLK7 act: inactive; DDE Tn7 FP inh: inactive; Tn6 DDE FP: 16.5; PLC-gamma1 inh: inactive; PLCb3 inh: inactive; Tn6 DDE ctr: inactive; Tn6 DDE conf: inactive

What do the screens show for `COC(=O)[C@]1(CNC(=O)Nc2ccc(C)c(Cl)c2)CC(=O)N(C)[C@@H]1c1ccccc1`?
proKLK7 act: inactive; DDE Tn7 FP inh: inactive; Tn6 DDE FP: inactive; PLC-gamma1 inh: inactive; PLCb3 inh: inactive

What do the screens show for `CC1(C)N=C(N)N=C(N)N1c1cccc(C#N)c1`?
CendR NRP1 mod: inactive; proKLK7 act: inactive; DDE Tn7 FP inh: inactive; Tn6 DDE FP: 16; PLC-gamma1 inh: inactive; PLCb3 inh: inactive; Tn6 DDE ctr: inactive; Tn6 DDE conf: inactive
